For 16 compounds, MIC results are on record in ChEMBL document CHEMBL1143736, “Synthesis and antimycobacterial activity of 4-(5-substituted-1,3,4-oxadiazol-2-yl)pyridines” (Bioorg Med Chem, 2007).

Converted amounts (≈) assume the structure as drawn.

Common to all, as to format: functional
Experiment [1] relates to Mycobacterium tuberculosis. Nature of the experiment: Antimycobacterial activity against streptomycin and isoniazid-resistant Mycobacterium tuberculosis CIBIN 675 isolates. The method in brief:
(§1)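 Modified microplate Alamar Blue assay (MABA). Inoculum came from a log-phase culture matched to McFarland 1, diluted 1:50 in Middlebrook 7H9 to 6 × 10^6 CFU/mL, and prepared just before inoculation.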

For experiment [2], the system named is Mycobacterium tuberculosis. Nature of the experiment: Antimycobacterial activity against streptomycin, isoniazid, rifampicin, pyrazinamide-resistant Mycobacterium tuberculosis CIBIN 234 isolates. The method in brief: as §1
Experiment [3] has as its system Mycobacterium tuberculosis. The experiment in a line: Antimycobacterial activity against streptomycin, isoniazid, ethambutol-resistant Mycobacterium tuberculosis CIBIN 112 isolates. In outline:
as §1

As a reminder, the MIC is the least concentration at which growth counts as inhibited. As to `Cc1nnc(-c2ccncc2)o1`, the MIC in experiment [1] amounted to 49.7 µM; in experiment [2] it was 49.7 µM (≈ 8.01 µg/mL); in experiment [3] it was 49.7 µM (≈ 8.01 µg/mL).
For `ClCc1nnc(-c2ccncc2)o1`, the MIC in experiment [1] turned out to be 41 µM; in experiment [2], 41 µM (≈ 8.03 µg/mL); in experiment [3], 41 µM (≈ 8.03 µg/mL).
Consider `CCCCCCCCCCCCCCCc1nnc(-c2ccncc2)o1`, for which the minimum inhibitory concentration (MIC) in experiment [1] came to 11.2 µM; in experiment [2], 22.4 µM (≈ 8 µg/mL); in experiment [3] it was 2.8 µM (≈ 1 µg/mL).
Consider `c1cc(-c2nnc(-c3ccncc3)o2)ccn1`, for which the figures for the MIC in experiment [1], in experiment [2] and in experiment [3] were 35.7 µM, 35.7 µM (≈ 8.01 µg/mL) and 35.7 µM (≈ 8.01 µg/mL), respectively.
`CCCCCCCCCCCCCCCCCc1nnc(-c2ccncc2)o1`: the results for the MIC in experiment [1], in experiment [2] and in experiment [3] were 10.4 µM, 20.8 µM (≈ 8 µg/mL) and 2.59 µM (≈ 0.999 µg/mL), respectively.
As for `O=[N+]([O-])c1ccc(-c2nnc(-c3ccncc3)o2)cc1`, the MIC in experiment [1] was determined as 29.9 µM; in experiment [2], 29.9 µM (≈ 8.01 µg/mL); in experiment [3], 29.9 µM (≈ 8.01 µg/mL).
On to `O=[N+]([O-])c1cc(-c2nnc(-c3ccncc3)o2)cc([N+](=O)[O-])c1`, for which the MIC was determined as 25.5 µM in experiment [1], 25.5 µM (≈ 8 µg/mL) in experiment [2] and 12.8 µM (≈ 4 µg/mL) in experiment [3].
With `CN(C)c1ccc(-c2nnc(-c3ccncc3)o2)cc1`, the MIC in experiment [1] came out at 30 µM; in experiment [2], 30 µM (≈ 8 µg/mL); in experiment [3], 30 µM (≈ 8 µg/mL).
`FC(F)(F)c1nnc(-c2ccncc2)o1`: the MIC is 37.2 µM in experiment [1], 37.2 µM (≈ 8.01 µg/mL) in experiment [2] and 37.2 µM (≈ 8.01 µg/mL) in experiment [3].
As for `O=[N+]([O-])c1ccccc1-c1nnc(-c2ccncc2)o1`, the results for the MIC in experiment [1], in experiment [2] and in experiment [3] were 29.9 µM, 29.9 µM (≈ 8.01 µg/mL) and 29.9 µM (≈ 8.01 µg/mL), respectively.
As to `COc1cc(-c2nnc(-c3ccncc3)o2)cc(OC)c1OC`, the MIC was determined as 28.2 µM in experiment [1], 28.2 µM (≈ 8.85 µg/mL) in experiment [2] and 14.1 µM (≈ 4.42 µg/mL) in experiment [3].
Turning to `c1ccc(-c2nnc(-c3ccncc3)o2)cc1`, the MIC came to 35.9 µg/mL in experiment [1], 35.9 µM (≈ 8.01 µg/mL) in experiment [2] and 35.9 µM (≈ 8.01 µg/mL) in experiment [3].
For the compound `CN[C@@H]1[C@H](O[C@H]2[C@H](O[C@H]3[C@H](O)[C@@H](O)[C@H](N=C(N)N)[C@@H](O)[C@@H]3N=C(N)N)O[C@@H](C)[C@]2(O)C=O)O[C@@H](CO)[C@H](O)[C@H]1O` (stereo in doubt) [STREPTOMYCIN], the figures for the MIC in experiment [1], in experiment [2] and in experiment [3] were 6.87 µM, 55 µM (≈ 32 µg/mL) and 55 µM (≈ 32 µg/mL), respectively.
As to `CC[C@@H](CO)NCCN[C@@H](CC)CO` [ETHAMBUTOL], the MIC in experiment [3] was found to be 78.3 µM (≈ 16 µg/mL).
Consider `NNC(=O)c1ccncc1` [ISONIAZID], for which the minimal inhibitory concentration (MIC) in experiment [1] is 29.2 µM; in experiment [2], 58.4 µM (≈ 8.01 µg/mL); in experiment [3] it was 29.2 µM (≈ 4 µg/mL).
As for `CO[C@H]1/C=C/O[C@@]2(C)Oc3c(C)c(O)c4c(O)c(c(/C=N/N5CCN(C)CC5)c(O)c4c3C2=O)NC(=O)/C(C)=C\C=C\[C@H](C)[C@H](O)[C@@H](C)[C@@H](O)[C@@H](C)[C@H](OC(C)=O)[C@@H]1C` [RIFAMPIN], the figures for the MIC in experiment [1], in experiment [2] and in experiment [3] were 0.94 µM, 122 µM (≈ 100 µg/mL) and 3.79 µM (≈ 3.12 µg/mL), respectively.
